# Sampled rows, rich in hits. Any-hit rate of the full collection: about 3.7%.
# MT stabilize HCS: microtubule stabilizers in HeLa cells, primary screen, imaging, high-content imaging; HeLa tubulin immunostaining HCS, 24 h; share of cells brighter than vehicle mean+2SD; % tubulin-high responders, % at 10 µM; 200,000 compounds, 0.83% hits;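 active means plate Z-score above 3 for both tubulin-high and condensed-nucleus cell shares, with cell loss under 80%, at 10 µM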;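 further: anti alpha tubulin signal scored within the nucleus-defined area of each cell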
# ROMK mod: ROMK potassium channel modulators, primary screen, cell-based, thallium flux, MLSMR library | AID 1918, 2009 | Tet-inducible ROMK, thallium flux fluorescence; actives lie on both sides | 130,000 compounds, 2% hits | ATP-sensitive inward rectifier potassium channel 1 (Homo sapiens), P48048 | B-score at 10 µM;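 active means signal ratio slope over the read window, or its plate-corrected B-score, at least 3 SD from the plate mean, either direction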;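 further: B-score of the F/F0 ratio slope over 7 to 12 s after thallium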
# b-catenin transl: modulators of beta-catenin nuclear translocation, primary screen, imaging, HeLa cells, immunofluorescence, high-content. nuclear translocation activity, % at 5 µM. 190,000 compounds, 0.3% hits;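 active means nuclear translocation activity above 50% at 5 µM, with a well cell count of 50 or more; inconclusive means wells under 50 cells across six images, flagged as toxic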;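 further: per-cell ratio of nuclear to cytoplasmic median beta-catenin stain intensity; plate controls were DMSO negative control for no effect and GSK-3 inhibitor IX positive control for full effect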
#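 Test system: HeLa cells, endogenous beta-catenin; Compound: single 5 µM dose plus 0.02–20 µM confirmation series; Times: compound exposure 24 h at 37°C; Signal: fluorescence imaging of beta-catenin antibody stain plus DAPI; Read-out: % activation, nuclear-to-cytoplasmic median beta-catenin signal ratio per cell.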
# KCC2 mod: KCC2 cotransporter modulators, thallium flux, primary screen, cell-based, HEK293 KCC2, FluoZin-2 fluorescence, MLSMR | Solute carrier family 12 member 5 (Homo sapiens), Q9H2X9 | KCC2 cells, thallium flux FluoZin-2 fluorescence | B-score of Tl+ flux slope (higher = more flux/activation; lower = inhibition) at 10 µM | 190,000 compounds, 2.2% hits | AID 1456, 2008;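 active means thallium flux slope and its plate-corrected score both differing from the plate sample mean at a set confidence after two filtering rounds, in either direction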;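 further: slope of fluorescence scaled to starting intensity during 10 to 20 s after thallium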
# Redox H2O2 prof: compounds producing H2O2 with reducing agent – biochemical, NIH compound library profiling, artefact control for MLSCN library redox annotation, primary screen. 200,000 compounds, 0.03% hits. activation, % at 10 µM. AID 878, 2007. DTT-dependent redox cycling H2O2, phenol red/HRP absorbance; 100% = 100 µM peroxide control, 0% = buffer;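 active means activation of at least 50% relative to the plate's high and low controls in the primary single-dose screen; inactive means activation below 50%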;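 further: compound incubated with DTT at 0.8 mM final as the reducing agent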
# ROMK hit retest: ROMK channel modulator hit retest, confirmation, cell-based, thallium flux, duplicate, resupplied hits. shares compounds with ROMK mod. fluorescence ratio; hits give low values. normalized thallium flux (F/F0 slope) at 10 µM. 3,000 compounds, 54% hits. AID 1917, 2009;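 active means Flux at 10 µM at least 3 SD below or above vehicle control mean in one or both replicates; inconclusive means no clear call, values can overlap the other calls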
# * marks the source's active call; other numbers are inactive results; ? = inconclusive; / = no result given.
SMILES,MT stabilize HCS,ROMK mod,b-catenin transl,KCC2 mod,Redox H2O2 prof,ROMK hit retest
CCOc1cc(/C=C(\C#N)C(=O)Nc2ccccc2[N+](=O)[O-])ccc1OCc1cccc2ccccc12,7,0.023,0,0.22,0,/
O=C(c1ccc2c(c1)OCCO2)N1CCN(Cc2ccccc2)CC1,6,/,-1,-2.4,1,/
Cc1nn(-c2ccccc2)c(Cl)c1/C=C1\N=C(c2ccccc2)OC1=O,2,-0.28,/,-0.039,1,/
CCn1c(C2CCN(S(=O)(=O)c3ccc(OC)cc3)CC2)n[nH]c1=S,3,1.2,-3,/,-1,/
O=C(NC1CCCCC1)C(c1ccccn1)N(C(=O)c1csnn1)C1CCCCC1 (stereo not drawn),1,0.93,1,0.24,0,/
O=C(CSc1nc2ccccc2c(=O)n1-c1ccc(F)cc1F)c1c[nH]c2ccccc12,3,0.34,0,0.098,0,/
CCN1C(=O)/C(=C/c2ccc(C)s2)NC1=S,1,4.6*,-5,/,0,0.094
NNc1ccc(Cl)c(C(=O)O)c1,/,/,1,0.027,/,/
COc1ccccc1N1CCN(c2ccc(-c3ccccc3)nn2)CC1,12,2.5*,/,-1.4,-1,0.079
CCN(C(=O)[C@@H]1CCCN1C(=O)c1cccs1)c1nc2cc(Cl)ccc2s1,3,/,0,-0.77,0,/
COc1ccc(CCNC(=O)c2cc(-c3ccccc3OC)on2)cc1OC,2,/,-1,-0.82,2,/
COC(=O)C1=C(C)N(C)C(=S)NC1c1c(OC)ccc2ccccc12 (stereo not drawn),4,/,0,0.61,0,/
Nc1ccc(Cl)c(S(=O)(=O)Nc2ccc(Cl)cc2)c1,/,/,0,0.67,/,/
CC(/C=C1\SC(=S)N(CCCC(=O)Nc2ccc(C(=O)O)cc2)C1=O)=C\c1ccccc1,2,-2.8*,0,-3.1,0,0.058*
O=C(c1ccc(-n2c(SCc3cccc(F)c3)nc3ccccc3c2=O)cc1)N1CCOCC1,3,-3.4*,-1,-1.4,0,0.059*
CCn1cc(C(=O)N2CCN(c3cccc(Cl)c3)CC2)c2cc(OC)c(OC)cc2c1=O,3,1.3*,/,-0.51,0,0.071
COc1cc(S(=O)(=O)N(Cc2cccnc2)Cc2cccc(OC)c2OC)ccc1-n1cnnn1,/,0.45,1,-0.05,/,/
Cc1onc(-c2ccccc2)c1C(=O)/C=C/N(C)C,/,/,-2,-0.028,/,/
COc1ccc(NS(=O)(=O)c2ccc(N3CCCC3=O)cc2)cn1,11,2.3*,-1,0.055,0,0.081
CC1=NN(CCC#N)C(=O)/C1=C/c1ccc(N(C)C)cc1,3,-1.2,-4,0.48,0,/
Cc1ccccc1S(=O)(=O)Cc1ccc(C(=O)N2CCN(c3ccc(F)cc3)CC2)o1,3,0.35,-2,-1.8,1,/
CCOC(=O)CN1N=C(c2ccc(Cl)s2)CSC1=O,3,-0.18,0,0.81,0,/
NNC(=O)C(=O)Nc1ccc(Cl)c(Cl)c1,/,-12*,-1,1.1,/,0.076
CCc1ccc(NC(=O)c2ccc3c(=O)n4c(nc3c2)CCCCC4)cc1,/,/,1,-1.4,/,/
CCOC(=O)Cn1nnnc1C(CC)N(Cc1cc2ccc(C)cc2[nH]c1=O)C1CCCC1 (stereo not drawn),5,-1.2,-4,/,0,/
SMILES,MT stabilize HCS,ROMK mod,b-catenin transl,KCC2 mod,Redox H2O2 prof,ROMK hit retest
Cc1nc2ccccc2n1CC(O)COc1ccccc1Cl (stereo not drawn),2,-1.6,3,0.39,-1,0.057*
CCCCN(CCCC)C(=O)C1(P(=O)(c2ccccc2)c2ccccc2)CCC1,/,/,1,-0.95,/,/
CCOC(=O)CN1C(=O)CSc2ccc(S(=O)(=O)N3CCCC3)cc21,/,-0.0047,0,-0.07,/,/
COc1ccc(-n2nc(C#N)c(Cl)cc2=O)cc1,5,-2.8*,6,-1.4,0,0.052*
Cc1ccc(CSc2nnc(-c3cccs3)n2C)cc1,5,/,-2,/,3,/
COc1cccc(NC(=O)CSC(N)=O)c1,2,-1.3,/,1.5,1,/
CN1CCN(c2ccccc2NC(=O)c2cccc([N+](=O)[O-])c2)CC1,2,-0.59,0,0.0024,-2,/
CCOC(=O)COc1ccc(Br)cc1C1NC(=O)NC(C)=C1C(=O)NCc1ccccc1 (stereo not drawn),3,/,/,-0.61,0,/
O=C(NCc1ccc(Cl)cc1)C(=O)Nc1nccs1,2,0.025,-6,-0.22,-1,/
COc1ccc(OC)c(C(=O)Cn2c3[n+](c4ccc(C(F)(F)F)cc42)CCCCC3)c1,2,/,-4,1.9,0,/
COC(=O)C(C)NC(=O)CNS(=O)(=O)c1ccc(F)cc1 (stereo not drawn),0,0.75,0,1.1,-2,/
Cn1nnc(NC(=O)C(c2ccccc2)c2ccccc2)n1,2,/,0,/,2,/
CCOC(=O)c1c(CSc2ccccc2)n(C)c2cc(Br)c(OCC(O)CNC(CO)(CO)CO)cc12 (stereo not drawn),29,-5.2*,5,-2.7,0,0.056*
NC(=O)c1cc(-c2ccccc2)nc(Oc2ccccc2)n1,2,-3.6*,-2,0.04,1,0.077
COc1ccccc1NC(=O)CSc1nnc(Cc2ccccc2)o1,2,/,-5,-2.1,-1,/
Nc1c(C(=O)N/N=C/c2ccc(Cl)cc2)cnn1-c1ccccc1,/,-1.6,0,1,/,/
COc1ccc(-n2c(C)c([N+](=O)[O-])c3ccc(O)c(CN(C)C)c32)cc1,1,/,1,-0.8,2,0.033*
Cc1ccc(/C(O)=C/c2nc3cc(C)ccc3oc2=O)cc1,/,-2.4*,-2,0.42,/,0.048*
Clc1ccc(CN2CCC(c3nc4ccc(Cl)cc4[nH]3)CC2)cc1,0,/,-1,/,-7,0.063*
COc1ccc(OC)c(-c2cc(C(=O)Nc3c(C)nn(Cc4ccc(Cl)cc4)c3C)no2)c1,5,-2.6*,0,/,0,0.065*
COC(=O)[C@H](CCSC)NC(=O)Nc1ccc(C(C)C)cc1,7,-0.39,-5,-0.56,2,/
CCOC(=O)C1(O)CC(C)=NN1C(=O)c1cccc(Cl)c1 (stereo not drawn),3,-0.02,0,0.61,0,/
Cc1nc(C(F)(F)F)c(C(=O)N/N=C(\N)c2cccnc2)s1,4,0.13,0,0.81,-1,/
CN(C)c1ccc(/C=C2\CCC/C(=C\c3ccccc3)C2=O)cc1,9.3*,/,4,-0.44,2,?

# Bioassay records (PubChem)
